For four molecules, Activity results are on record in ChEMBL document CHEMBL1240414, “Synthesis and anticonvulsant activity of new 6-methyl-1-substituted-4,6-diazaspiro[2.4]heptane-5,7-diones” (Eur J Med Chem, 2010).

The test system of series [1] is Mus musculus. Kind of series: Anticonvulsant activity in Kunming mouse assessed as protection against maximal electroshock-induced seizures at 30 mg/kg, ip after 0.5 hrs. It counts as functional, organism-based. On the set-up: dose 30 mg/kg. A general note: Protection in the maximal electroshock model is a classic sign of anticonvulsant action.
For series [2], the system named is Mus musculus. Kind of series: Anticonvulsant activity in Kunming mouse assessed as protection against maximal electroshock-induced seizures at 100 mg/kg, ip after 0.5 hrs. It counts as functional, organism-based. On the set-up: dose 100 mg/kg.
Series [3] has as its system Mus musculus. Kind of series: Anticonvulsant activity in Kunming mouse assessed as protection against maximal electroshock-induced seizures at 300 mg/kg, ip after 0.5 hrs. It is filed as functional, organism-based. More on the design: dose 300 mg/kg.
Series [4] deals with Mus musculus. Kind of series: Anticonvulsant activity in Kunming mouse assessed as protection against maximal electroshock-induced seizures at 30 mg/kg, ip after 4 hrs. On the set-up: dose 30 mg/kg. It is filed as functional, organism-based.
Series [5] concerns Mus musculus. Kind of series: Anticonvulsant activity in Kunming mouse assessed as protection against maximal electroshock-induced seizures at 100 mg/kg, ip after 4 hrs. More on the design: dose 100 mg/kg. It counts as functional, organism-based.
Series [6] has as its system Mus musculus. Description: Anticonvulsant activity in Kunming mouse assessed as protection against maximal electroshock-induced seizures at 300 mg/kg, ip after 4 hrs. It counts as functional, organism-based. More on the design: dose 300 mg/kg.
For series [7], the system named is Mus musculus. Kind of series: Anticonvulsant activity in Kunming mouse assessed as protection against subcutaneous pentylenetetrazole-induced seizures at 30 mg/kg, ip after 0.5 hrs. On the set-up: dose 30 mg/kg. It is filed as functional, organism-based. The method in brief:
(§1)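 Male Kunming mice (20 ± 2.0 g) received the compound ip as a suspension in 0.5% methylcellulose at 30, 100 or 300 mg/kg, one to four mice per dose. Pentylenetetrazole in 0.9% saline was given sc at 0.5 h and 4.0 h after dosing. Protection meant no threshold seizure (one clonic spasm episode of at least 5 s). Scored as protected/tested.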

The test system of series [8] is Mus musculus. Kind of series: Anticonvulsant activity in Kunming mouse assessed as protection against subcutaneous pentylenetetrazole-induced seizures at 100 mg/kg, ip after 0.5 hrs. It counts as functional, organism-based. More on the design: dose 100 mg/kg. The method in brief:
as §1

Series [9] relates to Mus musculus. Description: Anticonvulsant activity in Kunming mouse assessed as protection against subcutaneous pentylenetetrazole-induced seizures at 300 mg/kg, ip after 0.5 hrs. It counts as functional, organism-based. More on the design: dose 300 mg/kg. An outline of the steps:
as §1

Series [10] relates to Mus musculus. Kind of series: Anticonvulsant activity in Kunming mouse assessed as protection against subcutaneous pentylenetetrazole-induced seizures at 30 mg/kg, ip after 4 hrs. It is filed as functional, organism-based. On the set-up: dose 30 mg/kg. The method in brief: as §1
In series [11] the test system is Mus musculus. Kind of series: Anticonvulsant activity in Kunming mouse assessed as protection against subcutaneous pentylenetetrazole-induced seizures at 100 mg/kg, ip after 4 hrs. More on the design: dose 100 mg/kg. It is filed as functional, organism-based. An outline of the steps:
as §1

In series [12] the test system is Mus musculus. Description: Anticonvulsant activity in Kunming mouse assessed as protection against subcutaneous pentylenetetrazole-induced seizures at 300 mg/kg, ip after 4 hrs. On the set-up: dose 300 mg/kg. It counts as functional, organism-based. An outline of the steps: as §1
Series [13] deals with Mus musculus. Description: Neurotoxicity in Kunming mouse assessed as minimum motor impairment at 30 mg/kg, ip after 0.5 hrs by rotarod test. On the set-up: dose 30 mg/kg, route intraperitoneal. It counts as toxicity, organism-based. The settings on record: in vivo. An outline of the steps: (§2)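 Rotorod neurotoxicity in male Kunming mice (20 ± 2.0 g) given ip doses of 30, 100 or 300 mg/kg as a suspension in 0.5% methylcellulose, one to four mice per dose. Motor impairment was examined at 0.5 h and 4.0 h after injection. Reported as number of animals showing toxicity/number tested.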

In series [14] the test system is Mus musculus. Description: Neurotoxicity in Kunming mouse assessed as minimum motor impairment at 30 mg/kg, ip after 4 hrs by rotarod test. It is filed as toxicity, organism-based. The note with it: in vivo. More on the design: dose 30 mg/kg, route intraperitoneal. The method in brief:
as §2
In general terms: In the rotarod test animals must keep their balance on a rotating rod.

Series [15] has as its system Mus musculus. Description: Neurotoxicity in Kunming mouse assessed as minimum motor impairment at 100 mg/kg, ip after 0.5 hrs by rotarod test. It counts as toxicity, organism-based. More on the design: dose 100 mg/kg, route intraperitoneal. The settings on record: in vivo. An outline of the steps: as §2
Series [16] concerns Mus musculus. Kind of series: Neurotoxicity in Kunming mouse assessed as minimum motor impairment at 300 mg/kg, ip after 0.5 hrs by rotarod test. It counts as toxicity, organism-based. The note with it: in vivo. On the set-up: dose 300 mg/kg, route intraperitoneal. The method in brief:
as §2

Series [17] relates to Mus musculus. Description: Neurotoxicity in Kunming mouse assessed as minimum motor impairment at 100 mg/kg, ip after 4 hrs by rotarod test. It is filed as toxicity, organism-based. On the set-up: dose 100 mg/kg, route intraperitoneal. The settings on record: in vivo. The method in brief: as §2
The test system of series [18] is Mus musculus. Kind of series: Neurotoxicity in Kunming mouse assessed as minimum motor impairment at 300 mg/kg, ip after 4 hrs by rotarod test. It is filed as toxicity, organism-based. More on the design: dose 300 mg/kg, route intraperitoneal. The settings on record: in vivo. The method in brief:
as §2

Series [19] deals with Rattus norvegicus. Kind of series: Neurotoxicity in Kunming rat assessed as minimum motor impairment at 30 mg/kg, po after 0.25 hrs by rotarod test. On the set-up: dose 30 mg/kg, route oral. It counts as toxicity, organism-based. The note with it: in vivo. The method in brief:
(§3)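 Rotorod neurotoxicity in male Kunming rats (250 ± 5.0 g) given 30 mg/kg po, four rats per compound. Motor impairment was assessed at 0.25, 0.5, 1, 2 and 4 h after oral administration.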

Series [20] has as its system Rattus norvegicus. Kind of series: Neurotoxicity in Kunming rat assessed as minimum motor impairment at 30 mg/kg, po after 0.5 hrs by rotarod test. It is filed as functional, organism-based. More on the design: dose 30 mg/kg. An outline of the steps: as §3
The test system of series [21] is Rattus norvegicus. Kind of series: Neurotoxicity in Kunming rat assessed as minimum motor impairment at 30 mg/kg, po after 1 hr by rotarod test. It counts as functional, organism-based. On the set-up: dose 30 mg/kg. An outline of the steps: as §3
For series [22], the system named is Rattus norvegicus. Kind of series: Neurotoxicity in Kunming rat assessed as minimum motor impairment at 30 mg/kg, po after 2 hrs by rotarod test. It is filed as functional, organism-based. More on the design: dose 30 mg/kg. An outline of the steps:
as §3

Series [23] relates to Rattus norvegicus. Kind of series: Neurotoxicity in Kunming rat assessed as minimum motor impairment at 30 mg/kg, po after 4 hrs by rotarod test. On the set-up: dose 30 mg/kg. It is filed as functional, organism-based. The method in brief:
as §3

For series [24], the system named is Rattus norvegicus. Description: Anticonvulsant activity in Kunming rat assessed as protection against subcutaneous pentylenetetrazole-induced seizures at 30 mg/kg, po after 1 hr. It counts as functional.

Activity calls are given as the source filed them.

For `CN1C(=O)NC2(CC2c2ccco2)C1=O` (centres undefined), the outcome with Mus musculus [1], in the series with Mus musculus [2], in the series with Mus musculus [4], in the series on Mus musculus [5], with Mus musculus [6] and with Mus musculus [7] was inactive. Moreover, the outcome with Mus musculus [8], in the series with Mus musculus [9], in the series on Mus musculus [10], in the series with Mus musculus [11] and in the series on Mus musculus [12] was inactive. Moreover, the result with Mus musculus [3] was Active. Also, the values for the Activity entry in the series with Mus musculus [13] and in the series with Mus musculus [14] were “Toxic” and “Non-toxic”, respectively.

For `COc1ccc(C2CC23NC(=O)N(C)C3=O)c(OC)c1OC` (centres undefined), the outcome in the series on Mus musculus [1], in the series with Mus musculus [4], in the series with Mus musculus [5], in the series on Mus musculus [7], in the series on Mus musculus [10] and with Rattus norvegicus [24] was inactive. Moreover, the outcome in the series with Mus musculus [6] was Active. Besides, the Activity entry with Mus musculus [13], with Mus musculus [15], with Mus musculus [16], with Mus musculus [14], in the series on Mus musculus [17] and in the series with Mus musculus [18] was “Non-toxic” each time. The Activity result in the series on Rattus norvegicus [19] was “Non-toxic”; in the series with Rattus norvegicus [20] it was “Not toxic”; with Rattus norvegicus [21] it was “Not toxic”; in the series with Rattus norvegicus [22], “Not toxic”; in the series on Rattus norvegicus [23], “Not toxic”.

As to `CN1C(=O)NC2(CC2c2ccc(Br)cc2)C1=O` (centres undefined), the outcome in the series on Mus musculus [1], in the series with Mus musculus [2], in the series with Mus musculus [4], with Mus musculus [5], in the series on Mus musculus [7] and with Mus musculus [8] was inactive. Besides, the outcome in the series with Mus musculus [9], in the series with Mus musculus [10], with Mus musculus [11] and with Mus musculus [12] was inactive. Besides, the outcome in the series on Mus musculus [3] and with Mus musculus [6] was Active. Besides, the Activity result with Mus musculus [13], in the series on Mus musculus [16], in the series on Mus musculus [14] and in the series on Mus musculus [17] was “Non-toxic” throughout.

As to `CN1C(=O)NC2(CC2c2ccccc2Cl)C1=O` (centres undefined), the outcome with Mus musculus [1], with Mus musculus [4], in the series on Mus musculus [5], with Mus musculus [6], with Mus musculus [7] and in the series on Mus musculus [8] was inactive. Moreover, the result with Mus musculus [9], in the series on Mus musculus [10], with Mus musculus [11] and in the series on Mus musculus [12] was inactive. The outcome in the series with Mus musculus [3] was Active. Further, the Activity result in the series with Mus musculus [13] is listed as “Non-toxic”; in the series with Mus musculus [16], “Toxic”; in the series on Mus musculus [14], “Non-toxic”; in the series with Mus musculus [17], “Non-toxic”; in the series with Mus musculus [18], “Toxic”.
